Values after ≈ are worked out from the molar mass of the structure shown.
Legend:
HepG2 = assay: Cytotoxicity against human HepG2 cells after 48 hrs by sulforhodamine B assay; type: functional, cell-based; details: HepG2, 48 h
Outline: (§1)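 SRB assay. Cells seeded at 10⁴ cells/well and left 24 h to attach. Exposed to 0, 1, 2.5, 5 and 10 μg/ml for 48 h at 37 °C in humidified 5% CO₂. Fixed with trichloroacetic acid and stained 30 min with 0.4% SRB in 1% acetic acid. Washed with 1% acetic acid; bound dye extracted with Tris EDTA and absorbance read. IC50 taken from surviving fraction versus concentration curves.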

HCT-116 = assay: Cytotoxicity against human HCT116 cells after 48 hrs by sulforhodamine B assay; type: functional, cell-based; details: HCT-116, 48 h; outline: as §1
Staphylococcus aureus = assay: Antibacterial activity against Staphylococcus aureus after 24 hrs by broth dilution method; type: functional
Outline: (§2)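 NCCLS broth dilution in 96-well microtitre plates. Inoculum adjusted with sterile saline to 1.0×10^5 c.f.u./ml. Compounds dissolved in DMSO, with a broth-plus-DMSO solvent control. Incubated 24 h at 37 °C. MIC is the lowest concentration without visible growth. For MBC, clear wells were plated on Mueller Hinton agar for 24 h at 37 °C; MBC is the lowest concentration with no colonies. Duplicates, repeated three times; values in μg/ml.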

Escherichia coli = assay: Antibacterial activity against Escherichia coli after 24 hrs by broth dilution method; type: functional; outline: as §2

COc1cccc2c1C(=O)c1c(O)c3c(c(O)c1C2=O)C[C@@](O)(C(=O)CO)C[C@@H]3O[C@H]1C[C@H](N)[C@H](O)[C@H](C)O1 [DOXORUBICIN]
IC50 (HepG2): 5.5 µg/mL (≈ 10.1 µM)
IC50 (HCT-116): 3.73 µg/mL (≈ 6.86 µM)

CCNc1nn2c(-c3ccc([N+](=O)[O-])o3)nnc2s1
MBC (Staphylococcus aureus): 100 µg/mL (≈ 357 µM)
MIC (Staphylococcus aureus): 25 µg/mL (≈ 89.2 µM)
MBC (Escherichia coli): 200 µg/mL (≈ 714 µM)
MIC (Escherichia coli): 25 µg/mL (≈ 89.2 µM)

O=[N+]([O-])c1ccc(-c2nnc3sc(Nc4ccc(F)cc4)nn23)o1
MBC (Staphylococcus aureus): 50 µg/mL (≈ 144 µM)
MIC (Staphylococcus aureus): 25 µg/mL (≈ 72.2 µM)
MBC (Escherichia coli): 100 µg/mL (≈ 289 µM)
MIC (Escherichia coli): 25 µg/mL (≈ 72.2 µM)
IC50 (HepG2): 11.3 µg/mL (≈ 32.6 µM)
IC50 (HCT-116): 8.91 µg/mL (≈ 25.7 µM)

O=[N+]([O-])c1ccc(C2=Nn3c(nnc3-c3ccc([N+](=O)[O-])o3)SC2)cc1
MBC (Staphylococcus aureus): 100 µg/mL (≈ 269 µM)
MIC (Staphylococcus aureus): 50 µg/mL (≈ 134 µM)
MBC (Escherichia coli): 200 µg/mL (≈ 537 µM)
MIC (Escherichia coli): 25 µg/mL (≈ 67.1 µM)

O=[N+]([O-])c1ccc(-c2nnc3n2NC(c2cccs2)S3)o1 (stereo unspecified)
MBC (Staphylococcus aureus): 200 µg/mL (≈ 622 µM)
MIC (Staphylococcus aureus): 25 µg/mL (≈ 77.8 µM)
MBC (Escherichia coli): 200 µg/mL (≈ 622 µM)
MIC (Escherichia coli): 50 µg/mL (≈ 156 µM)

CCCCNc1nn2c(-c3ccc([N+](=O)[O-])o3)nnc2s1
MBC (Staphylococcus aureus): 200 µg/mL (≈ 649 µM)
MIC (Staphylococcus aureus): 25 µg/mL (≈ 81.1 µM)
MBC (Escherichia coli): 100 µg/mL (≈ 324 µM)
MIC (Escherichia coli): 25 µg/mL (≈ 81.1 µM)

O=[N+]([O-])c1ccc(-c2nnc3n2N=C(c2ccc(Cl)cc2)CS3)o1
MBC (Staphylococcus aureus): 200 µg/mL (≈ 553 µM)
MIC (Staphylococcus aureus): 25 µg/mL (≈ 69.1 µM)
MBC (Escherichia coli): 200 µg/mL (≈ 553 µM)
MIC (Escherichia coli): 25 µg/mL (≈ 69.1 µM)

O=[N+]([O-])c1ccc(-c2nnc3n2NC(c2ccc[nH]2)S3)o1 (stereo unspecified)
MBC (Staphylococcus aureus): 200 µg/mL (≈ 657 µM)
MIC (Staphylococcus aureus): 25 µg/mL (≈ 82.2 µM)
MBC (Escherichia coli): 200 µg/mL (≈ 657 µM)
MIC (Escherichia coli): 25 µg/mL (≈ 82.2 µM)

Nn1c(S)nnc1-c1ccc([N+](=O)[O-])o1
MBC (Staphylococcus aureus): 200 µg/mL (≈ 880 µM)
MIC (Staphylococcus aureus): 50 µg/mL (≈ 220 µM)
MBC (Escherichia coli): 200 µg/mL (≈ 880 µM)
MIC (Escherichia coli): 25 µg/mL (≈ 110 µM)

CCc1ccc(Nc2nn3c(-c4ccc([N+](=O)[O-])o4)nnc3s2)cc1
MBC (Staphylococcus aureus): 50 µg/mL (≈ 140 µM)
MIC (Staphylococcus aureus): 25 µg/mL (≈ 70.2 µM)
MBC (Escherichia coli): 50 µg/mL (≈ 140 µM)
MIC (Escherichia coli): 25 µg/mL (≈ 70.2 µM)
IC50 (HepG2): 3.78 µg/mL (≈ 10.6 µM)
IC50 (HCT-116): 6.65 µg/mL (≈ 18.7 µM)

O=[N+]([O-])c1ccc(-c2nnc3sc(Nc4ccccc4)nn23)o1
MBC (Staphylococcus aureus): 50 µg/mL (≈ 152 µM)
MIC (Staphylococcus aureus): 25 µg/mL (≈ 76.1 µM)
MBC (Escherichia coli): 100 µg/mL (≈ 305 µM)
MIC (Escherichia coli): 50 µg/mL (≈ 152 µM)
IC50 (HepG2): 4.23 µg/mL (≈ 12.9 µM)
IC50 (HCT-116): 4.38 µg/mL (≈ 13.3 µM)

COc1ccc(C2=Nn3c(nnc3-c3ccc([N+](=O)[O-])o3)SC2)cc1
MBC (Staphylococcus aureus): 200 µg/mL (≈ 560 µM)
MIC (Staphylococcus aureus): 50 µg/mL (≈ 140 µM)
MBC (Escherichia coli): 200 µg/mL (≈ 560 µM)
MIC (Escherichia coli): 25 µg/mL (≈ 70 µM)

O=[N+]([O-])c1ccc(-c2nnc3n2N=C(c2ccc(Br)cc2)CS3)o1
MBC (Staphylococcus aureus): 200 µg/mL (≈ 492 µM)
MIC (Staphylococcus aureus): 25 µg/mL (≈ 61.5 µM)
MBC (Escherichia coli): 200 µg/mL (≈ 492 µM)
MIC (Escherichia coli): 25 µg/mL (≈ 61.5 µM)

O=[N+]([O-])c1ccc(-c2nnc3n2N=C(c2ccccc2)CS3)o1
MBC (Staphylococcus aureus): 200 µg/mL (≈ 611 µM)
MIC (Staphylococcus aureus): 100 µg/mL (≈ 306 µM)
MBC (Escherichia coli): 200 µg/mL (≈ 611 µM)
MIC (Escherichia coli): 50 µg/mL (≈ 153 µM)

CC1(C)S[C@@H]2[C@H](NC(=O)[C@H](N)c3ccccc3)C(=O)N2[C@H]1C(=O)O [AMPICILLIN]
MBC (Staphylococcus aureus): 50 µg/mL (≈ 143 µM)
MIC (Staphylococcus aureus): 25 µg/mL (≈ 71.5 µM)
MBC (Escherichia coli): 25 µg/mL (≈ 71.5 µM)
MIC (Escherichia coli): 12.5 µg/mL (≈ 35.8 µM)

O=[N+]([O-])c1ccc(-c2nnc3n2NC(c2ccc([N+](=O)[O-])o2)S3)o1 (stereo unspecified)
MBC (Staphylococcus aureus): 200 µg/mL (≈ 571 µM)
MIC (Staphylococcus aureus): 25 µg/mL (≈ 71.4 µM)
MBC (Escherichia coli): 200 µg/mL (≈ 571 µM)
MIC (Escherichia coli): 25 µg/mL (≈ 71.4 µM)

O=[N+]([O-])c1ccc(-c2nnc3n2NC(c2ccco2)S3)o1 (stereo unspecified)
MBC (Staphylococcus aureus): 200 µg/mL (≈ 655 µM)
MIC (Staphylococcus aureus): 25 µg/mL (≈ 81.9 µM)
MBC (Escherichia coli): 200 µg/mL (≈ 655 µM)
MIC (Escherichia coli): 25 µg/mL (≈ 81.9 µM)

O=[N+]([O-])c1ccc(-c2nnc3n2NC(c2ccc([N+](=O)[O-])s2)S3)o1 (stereo unspecified)
MBC (Staphylococcus aureus): 200 µg/mL (≈ 546 µM)
MIC (Staphylococcus aureus): 25 µg/mL (≈ 68.2 µM)
MBC (Escherichia coli): 200 µg/mL (≈ 546 µM)
MIC (Escherichia coli): 50 µg/mL (≈ 136 µM)

From ChEMBL document CHEMBL1806362, “Synthesis of some new [1,2,4]triazolo[3,4-b][1,3,4]thiadiazines and [1,2,4]triazolo[3,4-b][1,3,4] thiadiazoles starting from 5-nitro-2-furoic acid and evaluation of their antimicrobial activity” (Bioorg Med Chem, 2011)
